Bioassay records (PubChem BioAssay)
Most compounds without a hit are left out; they make up all but 0.58% or so of the library.
OXTR potentiator – potentiators of human oxytocin receptor; CHO-OTR cells, Fluo-8 calcium fluorescence, potentiator mode; 0% = oxytocin EC15, 100% = EC100; activation, % at 3 µM; hit rate 0.061% among 320,000; AID 2445;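 active means activation above that plate's cutoff, the mean activation of tested compounds plus 3 SD, cut at about 6.6% in these data, passing the limit was not always enough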
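test system = CHO-OTR cells, human receptor | compound = single-point 3.0 µM | schedule = 6 min compound pre-incubation at room temperature, 100 s kinetic read | signal = Fluo-8 no-wash calcium dye fluorescence, excitation 470-495 nm, emission 515-575 nm | repeats = single well per compound, singlicate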
zfTRPN1 agonist – zebrafish TRPN1 (NompC) channel agonism | HEK293 zebrafish TRPN1-YFP, Fluo-8 calcium fluorescence; 100% = response to 87 µM carbachol | AID 1424 | activation, % at 3 µM | hit rate 0.18% among 220,000;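 active means activation above its plate's cutoff, the mean activation of test wells on that plate plus 3 SD, cut at about 19% in these data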
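Material – zebrafish TRPN1-YFP in HEK293 cells · Doses – 3 µM single point · Schedule – dye 1 h 37 °C plus 30 min RT · Signal – Fluo-8 calcium fluorescence, excitation 470-495 nm, emission 515-575 nm · Read-out – % activation versus carbachol response · Control set – carbachol high, DMSO low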
V1aR counter – activates human V1a receptor in oxytocin agonist counter-screen | activation, % at 3 µM | P37288 | CHO-V1R cells, Fluo-8 calcium fluorescence, agonist mode; 0% DMSO, 100% 3 nM vasopressin | AID 2797 | hit rate 0.25% among 320,000;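 active means activation above the mean activation of all tested compounds plus 3 SD, per screening run, cut at about 20% in these data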;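 further: signal is peak over basal fluorescence ratio across a 100 second FLIPR read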
Target sequence (P37288 whole entry, looked up): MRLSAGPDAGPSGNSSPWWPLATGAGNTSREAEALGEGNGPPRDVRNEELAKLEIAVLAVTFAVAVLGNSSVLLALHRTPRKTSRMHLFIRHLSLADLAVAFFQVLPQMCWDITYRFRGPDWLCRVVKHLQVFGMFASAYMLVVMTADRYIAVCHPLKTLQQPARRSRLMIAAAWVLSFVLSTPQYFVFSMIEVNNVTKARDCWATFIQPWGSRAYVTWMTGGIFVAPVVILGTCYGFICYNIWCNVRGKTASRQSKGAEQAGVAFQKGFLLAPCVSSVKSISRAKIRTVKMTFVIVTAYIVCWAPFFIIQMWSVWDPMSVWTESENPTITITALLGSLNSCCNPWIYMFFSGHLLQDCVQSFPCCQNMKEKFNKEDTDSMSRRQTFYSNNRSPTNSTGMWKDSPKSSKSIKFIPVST
TRPML3 agonist – agonists of human TRPML3 channel; Q8TDD5; HEK293 TRPML3-YFP, Fluo-8 calcium fluorescence; 100% = the carbachol control signal; activation, % at 3 µM; hit rate 0.29% among 220,000;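 active means activation above its plate's cutoff, the mean activation of the plate's test wells plus 3 SD, cut at about 12% in these data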
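system = HEK293 cells stably carrying human TRPML3-YFP | doses = one concentration, 3 µM nominal, 0.3% DMSO | timing = dye loading 1 h 37 °C then 30 min ambient, 125 s read | detection = Fluo-8 calcium dye fluorescence, ex 470-495, em 515-575 nm | benchmarks = high control carbachol 87 µM, low control DMSO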
OXTR agonist – activates the human oxytocin receptor; hit rate 0.32% among 320,000; CHO-OTR cells, Fluo-8 calcium fluorescence; normalized: DMSO 0%, oxytocin 100%; activation, % at 3 µM; AID 2435; P30559;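 active means activation above the mean of all tested compounds plus 3 SD, cutoff set per screening run, cut at about 20% in these data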;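 further: peak over basal fluorescence ratio from a 100 s FLIPR kinetic read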
TRPN1 ag 2 – activates zebrafish TRPN1, counter-screen for TRPML3 agonists; hit rate 10% among 310; activation, % at 3 µM; shares compounds with TRPML3 agonist; AID 1525; HEK293 zebrafish TRPN1-YFP, Fluo-8 calcium fluorescence; scaled: carbachol wells 100%, DMSO wells 0%;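 active means mean activation over replicates above a set limit taken from the earlier TRPN1 channel primary screen, cut at about 19% in these data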
TRPML3 ag conf – human TRPML3 agonism, confirmation | hit rate 80% among 310 | AID 1526 | shares compounds with TRPML3 agonist | activation, % at 3 µM | HEK293 TRPML3-YFP, Fluo-8 calcium fluorescence; 100% set by carbachol, 0% by DMSO;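 active means activation above a set limit derived from the earlier primary screen, cut at about 12% in these data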
Hits are given with their value; . = inactive; / = not tested or not shown.

SMILES	OXTR potentiator	zfTRPN1 agonist	V1aR counter	TRPML3 agonist	OXTR agonist	others
CC1(C)CN=C(Nc2ccc(F)c(Cl)c2)S1	.	.	27.0	.	.
C[C@]12CCC3C(CC[C@H]4C[C@@H](O)CC[C@]34C)C1C/C(=N/O)[C@@H]2O (some centres undefined)	.	/	.	/	.
CC(=O)O[C@H]1CC[C@@]2(C)C(=CC(=O)C3C2CC[C@@]2(C)C3C[C@H](OC(C)=O)[C@@H]2OC(C)=O)C1 (some centres undefined)	.	/	.	/	.
COC(=O)C1=CCCN(C)C1	.	.	.	19.8	.	TRPN1 ag 2=.;TRPML3 ag conf=45.8
Cn1c(O)c(/C=C/C=Nc2ccccc2)c(=O)n(C)c1=S	.	.	47.4	.	93.0
CN1/C(=C\C=C2C(=O)NC(=S)NC2=O)C(C)(C)c2ccccc21	/	57.4	/	31.5	/
COc1ccc(CN2C(=O)NC(=O)/C(=C/c3cc(OC)c(OC)c(OC)c3)C2=O)cc1	.	.	.	.	.
COC(=O)C1=C(c2c(C)noc2C)C[C@@H]2CC[C@H]1N2C(=O)NC1CCCCC1	.	/	.	/	.
CN1C(=O)C(=Cc2sc(=O)n(-c3ccccc3)c2N2CCCCC2)C(=O)N(C)C1=O	/	29.1	/	.	/
Nc1ccc2ccc3cccc[n+]3c2c1	.	/	92.4	/	38.2
C/C=C1/C[N+]2(C)CCC34C(=C(C=O)[C@H]1C[C@@H]32)Nc1ccccc14 (some centres undefined)	.	/	.	/	.
COc1ccc2[nH]c(C)c(CCNCc3cc(OC)c(OC)c(OC)c3)c2c1	.	.	.	.	.
O=C1NC(=O)C(=C/C=C/c2coc3ccc(Br)cc3c2=O)C(=O)N1	.	.	.	.	39.6
C/C=C(\C)C(=O)OC1C(C)=C2C(C1OC(=O)CCCCC)C(C)(OC(C)=O)CC(OC(=O)CCC)C1(O)C2OC(=O)C1(C)O (centres undefined)	.	/	65.2	/	62.3
O=[N+]([O-])c1ccc(N2CCCCCC2)c2nonc12	.	/	534.2	/	412.8
COC(=O)C1=C(c2ccc(C(C)=O)cc2)C[C@@H]2CC[C@H]1N2C(=O)NC(C)C	.	/	.	/	.
O=[N+]([O-])c1ccc(NCc2ccccc2)c2nonc12	.	332.1	691.5	215.7	692.8
COc1ccc(CNCCc2c(C)[nH]c3ccc(OC(F)(F)F)cc23)c(OC)c1	.	/	41.0	/	40.6
CC(C)[N+]12CCC(CC1)C(C(O)(c1ccccc1)c1ccccc1)C2 (centres undefined)	.	.	.	.	.
Cn1c(O)c(C=Nc2ccc(Br)cc2)c(=O)n(C)c1=O	.	/	.	/	.
O=c1cc(C(F)(F)F)c2cc3c4c(c2o1)CCCN4CCC3	.	.	152.2	.	168.9
Cc1nc2ccccc2c(=O)n1/N=C/c1cc(Br)cc(Br)c1O	.	/	.	/	.
O=C1NC(=O)C(=Cc2csc3ccccc23)C(=O)N1	.	.	.	.	24.0
O=[N+]([O-])c1ccc(NCc2ccc(Cl)cc2)c2ccncc12	.	/	.	/	.
CC1(C)CN=C(Nc2ccc(F)c(F)c2)S1	.	.	.	.	.
COC(=O)C1=C(c2ccc(OC)c(OC)c2)C[C@@H]2CC[C@H]1N2C(=O)NCCCOC(C)C	.	/	.	/	.
CC(C(=O)Nc1ccc(Br)cc1C(=O)c1ccccc1)N1CCCCC1 (centres undefined)	11.9	.	.	.	.
Cc1cc2c(C(F)(F)F)cc(=O)oc2c2c1NCCC2	.	.	.	.	.
